{"source": "ChEMBL document CHEMBL1821606", "about": "“Bioactive prenylogous cannabinoid from fiber hemp (Cannabis sativa)” (J Nat Prod, 2011)", "key": {"Cannabinoid receptor 1": {"molecular_target": "Cannabinoid receptor 1 (Homo sapiens, UniProt P21554)", "sequence (P21554 whole entry)": "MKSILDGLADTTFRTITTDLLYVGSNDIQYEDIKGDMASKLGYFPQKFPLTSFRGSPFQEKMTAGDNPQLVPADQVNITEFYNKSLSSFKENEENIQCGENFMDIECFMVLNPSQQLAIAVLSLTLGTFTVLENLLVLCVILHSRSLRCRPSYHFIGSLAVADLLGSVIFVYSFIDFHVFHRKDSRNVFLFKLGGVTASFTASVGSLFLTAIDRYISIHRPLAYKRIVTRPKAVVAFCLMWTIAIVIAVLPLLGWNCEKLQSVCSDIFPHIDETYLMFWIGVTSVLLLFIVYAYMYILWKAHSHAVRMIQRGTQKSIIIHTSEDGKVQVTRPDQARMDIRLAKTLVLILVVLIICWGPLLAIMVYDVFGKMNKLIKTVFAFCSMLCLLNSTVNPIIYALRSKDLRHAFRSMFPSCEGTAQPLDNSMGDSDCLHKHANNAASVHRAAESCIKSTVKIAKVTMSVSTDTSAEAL", "assay": "Displacement of [3H]-CP-55,940 from human recombinant CB1 receptor expressed in HEK293 cells membrane incubated for 90 mins", "type": "cell membranes"}, "Cannabinoid receptor 2": {"molecular_target": "Cannabinoid receptor 2 (Homo sapiens, UniProt P34972)", "sequence (P34972 whole entry)": "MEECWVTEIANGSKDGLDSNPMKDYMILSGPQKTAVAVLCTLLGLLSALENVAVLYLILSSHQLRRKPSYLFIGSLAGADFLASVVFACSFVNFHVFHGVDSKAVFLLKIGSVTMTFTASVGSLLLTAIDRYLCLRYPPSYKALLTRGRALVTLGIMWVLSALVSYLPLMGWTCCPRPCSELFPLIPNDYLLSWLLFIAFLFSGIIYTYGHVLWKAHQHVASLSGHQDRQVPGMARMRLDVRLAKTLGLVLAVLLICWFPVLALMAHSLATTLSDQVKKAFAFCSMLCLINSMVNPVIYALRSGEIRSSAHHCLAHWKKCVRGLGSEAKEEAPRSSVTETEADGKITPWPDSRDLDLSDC", "assay": "Displacement of [3H]-CP-55,940 from human recombinant CB2 receptor expressed in HEK293 cells membrane incubated for 90 mins", "type": "cell membranes"}, "[1]": {"molecular_target": "T1, Transient receptor potential cation channel subfamily V member 1 (Homo sapiens, UniProt Q8NER1)", "T1 sequence (Q8NER1 whole entry)": "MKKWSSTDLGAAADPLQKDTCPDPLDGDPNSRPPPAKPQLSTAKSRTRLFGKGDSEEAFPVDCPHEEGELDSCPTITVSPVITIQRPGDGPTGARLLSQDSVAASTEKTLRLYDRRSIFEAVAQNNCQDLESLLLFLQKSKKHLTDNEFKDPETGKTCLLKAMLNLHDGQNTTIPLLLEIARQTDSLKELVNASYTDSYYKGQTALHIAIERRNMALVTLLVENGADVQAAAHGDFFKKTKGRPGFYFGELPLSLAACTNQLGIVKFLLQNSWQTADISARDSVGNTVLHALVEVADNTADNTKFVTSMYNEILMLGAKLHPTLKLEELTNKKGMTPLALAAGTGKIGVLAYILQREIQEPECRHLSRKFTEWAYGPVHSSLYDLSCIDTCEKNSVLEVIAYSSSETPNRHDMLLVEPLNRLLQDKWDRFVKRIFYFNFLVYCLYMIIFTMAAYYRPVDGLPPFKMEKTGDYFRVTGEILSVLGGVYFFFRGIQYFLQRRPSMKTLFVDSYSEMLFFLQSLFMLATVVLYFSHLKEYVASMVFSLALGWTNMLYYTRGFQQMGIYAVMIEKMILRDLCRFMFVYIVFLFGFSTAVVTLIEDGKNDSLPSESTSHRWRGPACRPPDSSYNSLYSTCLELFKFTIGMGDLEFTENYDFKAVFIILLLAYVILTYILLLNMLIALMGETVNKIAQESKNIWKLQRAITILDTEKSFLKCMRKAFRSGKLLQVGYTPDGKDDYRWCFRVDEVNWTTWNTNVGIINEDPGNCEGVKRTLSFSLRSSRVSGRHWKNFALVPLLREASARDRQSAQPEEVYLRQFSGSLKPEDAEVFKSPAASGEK", "assay": "Agonist activity at human TRPv1 receptor expressed in HEK293 cells assessed as stimulation of intracellular calcium level using Fluo4-AM dye based fluorimetric assay relative to 4 uM ionomycin", "type": "functional, cell-based"}, "[2]": {"molecular_target": "T1, Transient receptor potential cation channel subfamily V member 1", "assay": "Agonist activity at human TRPv1 receptor expressed in HEK293 cells assessed as stimulation of intracellular calcium level using Fluo4-AM dye based fluorimetric assay", "type": "functional, cell-based", "in_short": "(§1)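 Stable HEK293 lines (G-418 selected, expression checked by qPCR) loaded 1 h at room temperature with Fluo-4 AM 4 μM. Cells washed and resuspended in Tyrode's buffer pH 7.4. Fluorescence (ex 488/em 516 nm) read in a stirred cuvette at 25 °C before and after test compound at various concentrations. EC50 from sigmoidal variable-slope fit. At least triplicate.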"}, "[3]": {"molecular_target": "T1, Transient receptor potential cation channel subfamily V member 1", "assay": "Antagonist activity at human TRPv1 receptor expressed in HEK293 cells assessed as inhibition of 0.1 um capsaicin-induced stimulation of intracellular calcium level using Fluo4-AM dye based fluorimetric assay", "type": "functional, cell-based", "in_short": "(§2)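 Fluo-4 AM loaded stable HEK293 cells in Tyrode's buffer, read at 25 °C (ex 488/em 516 nm). Test compound added to the cuvette 5 min before the agonist: capsaicin 0.1 μM (TRPV1), AITC 100 μM (TRPA1), LPC 3 μM (TRPV2). Agonist alone taken as 100%. IC50 for half-maximal inhibition from curve fit. At least triplicate.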"}, "[4]": {"molecular_target": "T2, Transient receptor potential cation channel subfamily V member 2 (Rattus norvegicus) (UniProt Q9WUD2)", "T2 sequence (whole entry)": "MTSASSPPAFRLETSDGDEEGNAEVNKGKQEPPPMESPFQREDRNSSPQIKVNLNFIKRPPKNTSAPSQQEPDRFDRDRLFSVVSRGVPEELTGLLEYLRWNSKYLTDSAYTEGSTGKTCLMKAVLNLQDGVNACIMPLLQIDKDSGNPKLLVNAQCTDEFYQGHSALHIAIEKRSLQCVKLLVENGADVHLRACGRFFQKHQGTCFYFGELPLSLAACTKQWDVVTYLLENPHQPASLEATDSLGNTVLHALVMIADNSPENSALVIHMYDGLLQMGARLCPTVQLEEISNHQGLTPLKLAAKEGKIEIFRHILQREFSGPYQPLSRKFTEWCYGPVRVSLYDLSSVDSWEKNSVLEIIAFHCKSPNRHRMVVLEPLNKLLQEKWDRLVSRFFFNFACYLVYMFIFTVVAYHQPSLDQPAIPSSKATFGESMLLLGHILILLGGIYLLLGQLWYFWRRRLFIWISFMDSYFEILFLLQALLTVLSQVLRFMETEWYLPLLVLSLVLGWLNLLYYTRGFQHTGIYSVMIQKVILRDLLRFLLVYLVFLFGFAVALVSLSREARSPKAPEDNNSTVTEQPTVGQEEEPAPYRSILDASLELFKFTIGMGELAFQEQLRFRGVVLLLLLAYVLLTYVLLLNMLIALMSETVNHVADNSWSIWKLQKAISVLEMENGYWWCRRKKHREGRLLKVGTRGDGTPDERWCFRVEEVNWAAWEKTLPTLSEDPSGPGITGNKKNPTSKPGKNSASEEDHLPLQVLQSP", "assay": "Agonist activity at rat recombinant TRPV2 receptor expressed in HEK293 cells assessed as stimulation of intracellular calcium level using Fluo4-AM dye based fluorimetric assay relative to 4 uM ionomycin", "type": "functional, cell-based"}, "[5]": {"molecular_target": "T3, Transient receptor potential cation channel subfamily V member 2 (Rattus norvegicus, UniProt Q9WUD2)", "T3 sequence (Q9WUD2 whole entry)": "T2 sequence (whole entry)", "assay": "Agonist activity at rat recombinant TRPV2 receptor expressed in HEK293 cells assessed as stimulation of intracellular calcium level using Fluo4-AM dye based fluorimetric assay", "type": "functional, cell-based", "in_short": "as §1"}, "[6]": {"molecular_target": "T3, Transient receptor potential cation channel subfamily V member 2", "assay": "Antagonist activity at rat recombinant TRPV2 receptor expressed in HEK293 cells assessed as inhibition of 3 uM lysophosphatidylcholine-induced stimulation of intracellular calcium level using Fluo4-AM dye based fluorimetric assay", "type": "functional, cell-based", "in_short": "as §2"}, "[7]": {"molecular_target": "Transient receptor potential cation channel subfamily A member 1 (Rattus norvegicus) (UniProt Q6RI86)", "sequence (Q6RI86 whole entry)": "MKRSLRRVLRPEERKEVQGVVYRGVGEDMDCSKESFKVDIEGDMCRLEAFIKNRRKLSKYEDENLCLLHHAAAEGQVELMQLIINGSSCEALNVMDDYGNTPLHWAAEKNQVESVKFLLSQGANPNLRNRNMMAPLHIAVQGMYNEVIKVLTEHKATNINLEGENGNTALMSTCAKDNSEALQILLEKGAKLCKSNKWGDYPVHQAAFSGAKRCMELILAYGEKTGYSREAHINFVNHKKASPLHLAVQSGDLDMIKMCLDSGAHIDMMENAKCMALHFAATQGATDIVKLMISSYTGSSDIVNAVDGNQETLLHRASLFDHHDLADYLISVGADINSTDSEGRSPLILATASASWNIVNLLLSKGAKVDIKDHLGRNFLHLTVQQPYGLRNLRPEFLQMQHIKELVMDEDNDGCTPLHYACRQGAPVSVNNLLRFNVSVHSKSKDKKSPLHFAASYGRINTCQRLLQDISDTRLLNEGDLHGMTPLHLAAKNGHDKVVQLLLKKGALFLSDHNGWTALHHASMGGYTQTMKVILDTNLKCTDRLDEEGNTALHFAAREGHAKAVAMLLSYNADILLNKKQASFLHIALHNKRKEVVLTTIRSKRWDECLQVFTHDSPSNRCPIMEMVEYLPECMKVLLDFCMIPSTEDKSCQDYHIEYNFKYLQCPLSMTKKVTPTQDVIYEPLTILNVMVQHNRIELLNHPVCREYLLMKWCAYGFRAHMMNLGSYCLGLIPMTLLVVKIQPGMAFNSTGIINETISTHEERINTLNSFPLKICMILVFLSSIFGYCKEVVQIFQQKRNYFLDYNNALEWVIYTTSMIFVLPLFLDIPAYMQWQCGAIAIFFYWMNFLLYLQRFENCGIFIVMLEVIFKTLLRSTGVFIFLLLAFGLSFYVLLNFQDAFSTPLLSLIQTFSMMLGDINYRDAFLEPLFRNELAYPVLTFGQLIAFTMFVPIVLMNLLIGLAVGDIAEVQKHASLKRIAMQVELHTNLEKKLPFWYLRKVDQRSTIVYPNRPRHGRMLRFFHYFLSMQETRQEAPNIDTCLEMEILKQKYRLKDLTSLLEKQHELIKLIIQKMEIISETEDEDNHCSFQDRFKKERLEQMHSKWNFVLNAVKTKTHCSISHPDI", "assay": "Agonist activity at rat recombinant TRPA1 receptor expressed in HEK293 cells assessed as stimulation of intracellular calcium level using Fluo4-AM dye based fluorimetric assay relative to allyl isothiocyanate", "type": "functional, cell-based"}, "[8]": {"molecular_target": "T4, Transient receptor potential cation channel subfamily A member 1 (Rattus norvegicus, UniProt Q6RI86)", "T4 sequence (Q6RI86 whole entry)": "as above", "assay": "Agonist activity at rat recombinant TRPA1 receptor expressed in HEK293 cells assessed as stimulation of intracellular calcium level using Fluo4-AM dye based fluorimetric assay", "type": "functional, cell-based", "in_short": "as §1"}, "[9]": {"molecular_target": "T4, Transient receptor potential cation channel subfamily A member 1", "assay": "Antagonist activity at rat recombinant TRPA1 receptor expressed in HEK293 cells assessed as inhibition of 100 uM allyl isothiocyanate-induced stimulation of intracellular calcium level using Fluo4-AM dye based fluorimetric assay", "type": "functional, cell-based", "in_short": "as §2"}, "[10]": {"molecular_target": "Transient receptor potential cation channel subfamily M member 8 (Rattus norvegicus, UniProt Q8R455)", "sequence (Q8R455 whole entry)": "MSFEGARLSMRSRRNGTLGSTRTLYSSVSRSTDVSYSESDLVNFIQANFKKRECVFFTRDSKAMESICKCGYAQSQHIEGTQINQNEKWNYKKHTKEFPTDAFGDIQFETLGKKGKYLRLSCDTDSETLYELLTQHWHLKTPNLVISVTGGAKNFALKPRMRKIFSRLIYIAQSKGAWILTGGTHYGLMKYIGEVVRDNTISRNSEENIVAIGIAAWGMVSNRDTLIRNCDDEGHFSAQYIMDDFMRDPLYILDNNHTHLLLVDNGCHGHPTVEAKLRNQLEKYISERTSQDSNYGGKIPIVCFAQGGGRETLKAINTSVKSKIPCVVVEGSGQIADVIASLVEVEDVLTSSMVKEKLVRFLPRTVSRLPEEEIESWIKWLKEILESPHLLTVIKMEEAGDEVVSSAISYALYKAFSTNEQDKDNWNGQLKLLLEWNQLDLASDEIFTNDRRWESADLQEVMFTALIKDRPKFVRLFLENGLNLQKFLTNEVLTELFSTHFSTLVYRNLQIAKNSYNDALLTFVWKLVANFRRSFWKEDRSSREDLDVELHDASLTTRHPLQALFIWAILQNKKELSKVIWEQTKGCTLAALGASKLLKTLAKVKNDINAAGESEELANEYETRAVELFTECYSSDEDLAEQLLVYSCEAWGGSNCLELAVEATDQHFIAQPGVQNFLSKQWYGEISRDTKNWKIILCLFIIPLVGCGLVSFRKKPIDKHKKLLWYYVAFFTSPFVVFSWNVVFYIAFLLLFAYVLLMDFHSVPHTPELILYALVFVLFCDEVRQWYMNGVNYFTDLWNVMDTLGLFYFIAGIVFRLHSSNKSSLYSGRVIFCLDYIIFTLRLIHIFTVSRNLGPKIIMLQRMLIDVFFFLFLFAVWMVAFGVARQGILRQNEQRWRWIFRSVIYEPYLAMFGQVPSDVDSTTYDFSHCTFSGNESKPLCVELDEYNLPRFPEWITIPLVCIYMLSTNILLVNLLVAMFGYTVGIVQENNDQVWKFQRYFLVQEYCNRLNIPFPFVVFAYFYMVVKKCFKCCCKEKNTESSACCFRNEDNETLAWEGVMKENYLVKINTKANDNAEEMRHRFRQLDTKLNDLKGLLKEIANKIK", "assay": "Antagonist activity at rat recombinant TRPM8 receptor expressed in HEK293 cells assessed as inhibition of 0.25 uM icilin-induced stimulation of intracellular calcium level using Fluo4-AM dye based fluorimetric assay", "type": "functional, cell-based", "in_short": "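Fluo-4 AM loaded rat TRPM8 HEK293 cells in Tyrode's buffer, read at 22 °C with a Peltier-controlled cuvette. Compound added 5 min before 0.25 μM icilin, whose effect alone was taken as 100%. IC50 for half-maximal inhibition from curve fit. At least triplicate.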"}}, "data": [{"smiles": "CCCCCc1cc(O)c(C/C=C(\\C)CCC=C(C)C)c(O)c1", "note": "[CANNABIGEROL]", "values": [{"measurement": "IC50", "setting": "Cannabinoid receptor 1", "value": 3310, "unit": "nM"}, {"measurement": "Ki", "setting": "Cannabinoid receptor 1", "value": 760, "unit": "nM"}, {"measurement": "IC50", "setting": "Cannabinoid receptor 2", "value": 3460, "unit": "nM"}, {"measurement": "Ki", "setting": "Cannabinoid receptor 2", "value": 880, "unit": "nM"}, {"measurement": "Emax", "setting": "[1]", "value": 33.8, "unit": "%"}, {"measurement": "EC50", "setting": "[2]", "value": 1300, "unit": "nM"}, {"measurement": "IC50", "setting": "[3]", "value": 2600, "unit": "nM"}, {"measurement": "Emax", "setting": "[4]", "value": 73.6, "unit": "%"}, {"measurement": "EC50", "setting": "[5]", "value": 1700, "unit": "nM"}, {"measurement": "IC50", "setting": "[6]", "value": 1500, "unit": "nM"}, {"measurement": "Emax", "setting": "[7]", "value": 99.9, "unit": "%"}, {"measurement": "EC50", "setting": "[8]", "value": 700, "unit": "nM"}, {"measurement": "IC50", "setting": "[9]", "value": 13000, "unit": "nM"}, {"measurement": "IC50", "setting": "[10]", "value": 160, "unit": "nM"}]}, {"smiles": "CCCCCc1cc(O)c(C/C=C(\\C)CC/C=C(\\C)CCC=C(C)C)c(O)c1", "note": "[SESQUICANNABIGEROL]", "values": [{"measurement": "IC50", "setting": "Cannabinoid receptor 1", "value": 3270, "unit": "nM"}, {"measurement": "Ki", "setting": "Cannabinoid receptor 1", "value": 750, "unit": "nM"}, {"measurement": "IC50", "setting": "Cannabinoid receptor 2", "value": 710, "unit": "nM"}, {"measurement": "Ki", "setting": "Cannabinoid receptor 2", "value": 180, "unit": "nM"}, {"measurement": "Emax", "setting": "[1]", "value": 38.8, "unit": "%"}, {"measurement": "EC50", "setting": "[2]", "value": 4400, "unit": "nM"}, {"measurement": "IC50", "setting": "[3]", "value": 5700, "unit": "nM"}, {"measurement": "Emax", "setting": "[4]", "value": 56, "unit": "%"}, {"measurement": "EC50", "setting": "[5]", "value": 2700, "unit": "nM"}, {"measurement": "IC50", "setting": "[6]", "value": 2300, "unit": "nM"}, {"measurement": "Emax", "setting": "[7]", "value": 164, "unit": "%"}, {"measurement": "EC50", "setting": "[8]", "value": 1700, "unit": "nM"}, {"measurement": "IC50", "setting": "[9]", "value": 1200, "unit": "nM"}, {"measurement": "IC50", "setting": "[10]", "value": 950, "unit": "nM"}]}]}
